Results published in ChEMBL document CHEMBL1149502, “Conjugated indole-imidazole derivatives displaying cytotoxicity against multidrug resistant cancer cell lines” (Bioorg Med Chem Lett, 2006).

Legend:
Assay type in all cases: functional, cell-based
HL-60 [1] = assay: Cytotoxicity against human HL60/TX1000 cell line by MTS assay
Procedure, shortened: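 HL-60/TX1000 is a subline isolated in vitro by subculturing HL-60 in rising Taxol concentrations. It overexpresses MDR1 mRNA and P-glycoprotein (Western blot, anti-P-gp immunofluorescence). Cells were grown in RPMI1640 with 10% FC, penicillin, streptomycin and L-glutamine, split every third day and set at 2· 10⁵ cells/mL the day before. Compound was a 1 mM DMSO stock diluted into medium, read by MTS.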

HL-60 [2] = assay: Cytotoxicity against human HL60 cell line by MTS assay
Procedure, shortened: (§1)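 Cells kept in RPMI1640 with 10% FC, 100 U/mL penicillin, streptomycin and […] L-glutamine. Split every third day and diluted to 2· 10⁵ cells/mL one day before testing, so exponentially growing cultures were used. Compound stock was 1 mM in DMSO, diluted straight into the medium to final concentrations. Viability was read by MTS.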

P388 = assay: Cytotoxicity against murine P388 cell line by MTS assay; details: Mus musculus; procedure, shortened: as §1
DU-145 = assay: Cytotoxicity against human DU145 cell line by MTS assay; procedure, shortened: as §1
MES-SA = assay: Cytotoxicity against human MES-SA cell line by MTS assay; procedure, shortened: as §1
MDA-MB-435 = assay: Cytotoxicity against human MDA435 cell line by MTS assay; procedure, shortened: as §1
MES-SA/Dx5 = assay: Cytotoxicity against human MES-SA/DX5 cell line by MTS assay; procedure, shortened: as §1

Row | SMILES | IC50 (HL-60 [1]) [nM] | further results
1 | CCC(=O)c1c[nH]c(C(=O)c2cn(Cc3ccc(Cl)cc3)c3ccccc23)n1 | 500 | 
2 | Cn1c(C(=O)c2cn(Cc3ccc(Cl)cc3)c3ccccc23)nc2cnccc21 | 10000 | 
3 | O=C(c1nc2cc[nH]cc-2n1)c1cn(Cc2ccc(Cl)cc2)c2ccccc12 | 50 | IC50 (HL-60 [2]): 50 nM; IC50 (P388): 50 nM; IC50 (DU-145): 50 nM; IC50 (MES-SA): 10 nM; IC50 (MDA-MB-435): 50 nM; IC50 (MES-SA/Dx5): 50 nM
4 | CC(=O)O[C@H]1C(=O)[C@@]2(C)[C@H]([C@H](OC(=O)c3ccccc3)[C@]3(O)C[C@H](OC(=O)[C@H](O)[C@@H](NC(=O)c4ccccc4)c4ccccc4)C(C)=C1C3(C)C)[C@]1(OC(C)=O)CO[C@@H]1C[C@@H]2O [PACLITAXEL] |  | IC50 (MES-SA): 5 nM; IC50 (MDA-MB-435): 5 nM; IC50 (MES-SA/Dx5): 5000 nM
5 | CCNC(=O)c1c[nH]c(C(=O)c2cn(Cc3ccc(Cl)cc3)c3ccccc23)n1 | 5000 | 
6 | O=C(c1nc(CO)c[nH]1)c1cn(Cc2ccc(Cl)cc2)c2ccccc12 | 5000 | 
7 | O=C(c1nc(-c2ccccn2)c[nH]1)c1cn(Cc2ccc(Cl)cc2)c2ccccc12 | 500 | 
8 | O=C(c1ncc[nH]1)c1cn(Cc2ccc(Cl)cc2)c2ccccc12 | 10000 | 
9 | O=C(c1nc2ccc[nH]c-2n1)c1cn(Cc2ccc(Cl)cc2)c2ccccc12 | 10000 | 
10 | O=C(O)c1c[nH]c(C(=O)c2cn(Cc3ccc(Cl)cc3)c3ccccc23)n1 | 10000 | 
11 | O=C(c1cccnc1)c1c[nH]c(C(=O)c2cn(Cc3ccc(Cl)cc3)c3ccccc23)n1 | 500 | 
12 | O=C(c1nc(C(O)c2cccnc2)c[nH]1)c1cn(Cc2ccc(Cl)cc2)c2ccccc12 (stereo unspecified) | 10000 | 
13 | COC(=O)c1c[nH]c(C(=O)c2cn(Cc3ccc(Cl)cc3)c3ccccc23)n1 | 500 | 
